# Experimental data as given in ChEMBL document CHEMBL4033760, “Discovery of a Series of Indazole TRPA1 Antagonists” (ACS Med Chem Lett, 2017).
# The source made the active and inactive calls. The calls are words filed in the database; no cut-off is given here.
# Experiments:
# [1] = molecular target: T1, Transient receptor potential cation channel subfamily A member 1 (Homo sapiens, UniProt O75762); experiment: Inhibition of full length human TRPA1 at a holding potential of 15 mV measured after 1 min by PatchXpress electrophysiology assay
# In short: (§1)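 Medium-throughput PatchXpress electrophysiology on HEK293-T-rex cells expressing TRPA1 (human line; selected compounds also run in a rat TRPA1 line).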
# [2] = molecular target: T2, Transient receptor potential cation channel subfamily A member 1 (Rattus norvegicus, UniProt Q6RI86); experiment: Inhibition of full length rat TRPA1 at a holding potential of 15 mV measured after 1 min by PatchXpress electrophysiology assay; in short: as §1
# [3] = molecular target: Transient receptor potential cation channel subfamily A member 1 (Rattus norvegicus) (UniProt Q6RI86); settings: 1 uM
# [4] = molecular target: T3, Potassium voltage-gated channel subfamily KQT member 1 (Homo sapiens, UniProt P51787); experiment: Inhibition of KCNQ1 (unknown origin)
# T3 sequence (P51787 whole entry): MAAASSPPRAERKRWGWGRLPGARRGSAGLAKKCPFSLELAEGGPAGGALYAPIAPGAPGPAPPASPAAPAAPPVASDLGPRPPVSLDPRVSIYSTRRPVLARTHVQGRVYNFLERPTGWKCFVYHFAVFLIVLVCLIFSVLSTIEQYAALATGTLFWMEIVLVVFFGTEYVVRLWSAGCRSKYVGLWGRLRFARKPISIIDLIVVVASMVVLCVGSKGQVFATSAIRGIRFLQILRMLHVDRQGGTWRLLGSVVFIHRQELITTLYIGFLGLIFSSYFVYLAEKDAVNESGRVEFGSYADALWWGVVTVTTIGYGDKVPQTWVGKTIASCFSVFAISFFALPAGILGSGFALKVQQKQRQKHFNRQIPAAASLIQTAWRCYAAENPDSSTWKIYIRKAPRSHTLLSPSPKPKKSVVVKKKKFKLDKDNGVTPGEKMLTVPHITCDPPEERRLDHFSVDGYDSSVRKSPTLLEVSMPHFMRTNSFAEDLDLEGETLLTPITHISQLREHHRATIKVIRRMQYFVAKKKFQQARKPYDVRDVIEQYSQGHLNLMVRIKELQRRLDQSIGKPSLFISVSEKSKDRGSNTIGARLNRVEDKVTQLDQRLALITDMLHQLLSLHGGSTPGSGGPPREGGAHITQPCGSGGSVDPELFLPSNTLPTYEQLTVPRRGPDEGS
# [5] = molecular target: Sodium channel protein type 5 subunit alpha (Homo sapiens, UniProt Q14524); experiment: Inhibition of Nav1.5 (unknown origin)
# [6] = molecular target: Transient receptor potential cation channel subfamily V member 1 (Homo sapiens, UniProt Q8NER1); experiment: Inhibition of TRPV1 (unknown origin)
# [7] = molecular target: Voltage-gated inwardly rectifying potassium channel KCNH2 (Homo sapiens, UniProt Q12809)
# [8] = molecular target: Voltage-gated potassium channel, KQT; KCNQ2(Kv7.2)/KCNQ3(Kv7.3) (Homo sapiens, UniProt O43525+O43526); experiment: Activation of KCNQ2/3 (unknown origin); format: protein-complex assay
# [9] = molecular target: T1, Transient receptor potential cation channel subfamily A member 1; experiment: Antagonist activity at human TRPA1 by calcium flux based FLIPR assay
# In short: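 High-throughput antagonist-mode FLIPR Ca2+ imaging screen of the internal library in 384-well format; hits confirmed by single-rig electrophysiology.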
# [10] = Unbound fraction in Sprague-Dawley rat plasma
# [11] = Inhibition of full length opossum TRPA1 hS5 chimera at a holding potential of 15 mV measured after 1 min by PatchXpress electrophysiology assay; parameters: species or system Monodelphis domestica
# [12] = molecular target: Sodium channel protein type 9 subunit alpha (Homo sapiens, UniProt Q15858); experiment: Inhibition of Nav1.7 (unknown origin)
# [13] = Intrinsic clearance in human liver microsomes; format: ADME, microsome; settings: read-out: CLH
# [14] = test system: MDR1; experiment: Permeability across basolateral to apical side in RRCK cells expressing MDR1; format: ADME, cell-based, Canis lupus familiaris, MDCKII-LE; settings: dog, MDCK-MDR1; read-out: permeability
# [15] = Permeability in Sprague-Dawley rat skin; format: ADME, Zone of skin; settings: read-out: permeability (converted)
# In short: (§2)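 Skin flux study after topical administration. Skin permeability is given in cm/h, and compound concentrations are measured separately in the epidermal and dermal layers, expressed as μg/g.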
# [16] = test system: Rattus norvegicus; experiment: Suppression of cinnamaldehyde-induced flare response in Sprague-Dawley rat at 50 mg/ml administered topically measured after 60 mins by recording blood flow for 30 mins by laser Doppler sonography method; format: functional
# In short: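 Compound formulated in vehicle, applied topically to rat skin at 50 mg/mL and left for a set time. Then 20% v/v cinnamaldehyde in the same vehicle is applied at that site, and local blood flow is measured by laser Doppler sonography. Free plasma concentrations are also determined.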
# [17] = molecular target: T1, Transient receptor potential cation channel subfamily A member 1; experiment: Inhibition of full length human TRPA1 oS5 chimera at a holding potential of 15 mV measured after 1 min by PatchXpress electrophysiology assay
# [18] = molecular target: T2, Transient receptor potential cation channel subfamily A member 1; experiment: Inhibition of rat TRPA1 at a holding potential of 15 mV measured after 1 min by whole-cell manual patch clamp electrophysiology assay
# [19] = Aqueous solubility of the compound by kinetic miniaturized shakeflask method; format: physicochemical; settings: buffer
# In short: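 Kinetic miniaturized shake-flask method, starting from a DMSO stock solution.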
# [20] = Drug level in Sprague-Dawley rat skin dermal layer; format: ADME, Dermis; settings: in vivo; in short: as §2
# [21] = Inhibition of full length opossum TRPA1 at a holding potential of 15 mV measured after 1 min by PatchXpress electrophysiology assay; parameters: species or system Monodelphis domestica
# [22] = test system: MDR1; experiment: Permeability across apical to basolateral side in RRCK cells expressing MDR1; format: ADME, cell-based, Canis lupus familiaris, MDCKII-LE; settings: dog, MDCK-MDR1; read-out: permeability
# [23] = Intrinsic clearance in rat liver microsomes; format: ADME, microsome; settings: read-out: CLH
# [24] = Drug level in Sprague-Dawley rat skin epidermal layer; format: ADME, Skin epidermis; settings: in vivo; in short: as §2
# [25] = test system: Blood; experiment: Drug level in Sprague-Dawley rat blood at 10 to 100 mg/kg, po; format: ADME, organism-based; settings: in vivo, read-out: Drug uptake
# In short: (§3)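 Rats dosed orally at 10, 30 and 100 mg/kg, with mean systemic concentrations measured. Flare is induced by cinnamaldehyde and blood flow read by laser Doppler sonography, compared against vehicle and a TRPV1 antagonist given as a mechanistic comparator.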
# [26] = test system: Rattus norvegicus; experiment: Anti-inflammatory activity in po dosed Sprague-Dawley rat assessed as reduction in flinching dosed 2 hrs prior to subcutaneous administration of AITC in right hand paw measured for 30 mins; format: functional
# In short: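 Oral dosing in rats; AITC then given subcutaneously into the right hind paw. Paw flinching is scored, and the minimum effective dose is taken as the lowest dose giving a significant reduction.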
# [27] = test system: MDCKII-LE; experiment: Permeability in RRCK cells expressing MDR1; settings: dog
# [28] = test system: Rattus norvegicus; experiment: Suppression of cinnamaldehyde-induced flare response in Sprague-Dawley rat at 10 to 100 mg/kg administered systemically measured after 75 mins by recording blood flow for 30 mins by laser Doppler sonography method; format: functional, organism-based; in short: as §3
# Chain of Transient receptor potential cation channel subfamily V member 1 (Q8NER1 whole entry): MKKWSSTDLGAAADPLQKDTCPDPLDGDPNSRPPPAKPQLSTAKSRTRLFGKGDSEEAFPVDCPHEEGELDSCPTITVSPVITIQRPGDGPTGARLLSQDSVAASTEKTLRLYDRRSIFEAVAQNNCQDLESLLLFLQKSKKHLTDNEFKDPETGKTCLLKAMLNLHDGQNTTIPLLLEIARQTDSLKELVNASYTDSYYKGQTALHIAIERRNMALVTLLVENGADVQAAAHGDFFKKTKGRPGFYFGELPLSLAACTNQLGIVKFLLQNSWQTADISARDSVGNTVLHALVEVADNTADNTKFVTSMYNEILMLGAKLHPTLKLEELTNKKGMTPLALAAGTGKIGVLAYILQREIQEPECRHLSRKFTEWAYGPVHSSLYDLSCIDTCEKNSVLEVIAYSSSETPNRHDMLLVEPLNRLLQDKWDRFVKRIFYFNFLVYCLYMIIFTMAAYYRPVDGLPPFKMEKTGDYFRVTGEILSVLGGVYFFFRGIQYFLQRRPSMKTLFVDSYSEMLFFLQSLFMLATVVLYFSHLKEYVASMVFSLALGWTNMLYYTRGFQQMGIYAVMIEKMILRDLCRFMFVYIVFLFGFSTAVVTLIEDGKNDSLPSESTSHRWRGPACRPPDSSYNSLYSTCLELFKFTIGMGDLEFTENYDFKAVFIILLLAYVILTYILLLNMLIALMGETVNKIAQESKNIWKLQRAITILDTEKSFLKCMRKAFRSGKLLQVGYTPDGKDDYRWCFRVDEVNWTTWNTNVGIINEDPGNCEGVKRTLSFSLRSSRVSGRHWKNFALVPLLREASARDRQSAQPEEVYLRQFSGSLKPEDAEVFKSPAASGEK
# T2 sequence (Q6RI86 whole entry): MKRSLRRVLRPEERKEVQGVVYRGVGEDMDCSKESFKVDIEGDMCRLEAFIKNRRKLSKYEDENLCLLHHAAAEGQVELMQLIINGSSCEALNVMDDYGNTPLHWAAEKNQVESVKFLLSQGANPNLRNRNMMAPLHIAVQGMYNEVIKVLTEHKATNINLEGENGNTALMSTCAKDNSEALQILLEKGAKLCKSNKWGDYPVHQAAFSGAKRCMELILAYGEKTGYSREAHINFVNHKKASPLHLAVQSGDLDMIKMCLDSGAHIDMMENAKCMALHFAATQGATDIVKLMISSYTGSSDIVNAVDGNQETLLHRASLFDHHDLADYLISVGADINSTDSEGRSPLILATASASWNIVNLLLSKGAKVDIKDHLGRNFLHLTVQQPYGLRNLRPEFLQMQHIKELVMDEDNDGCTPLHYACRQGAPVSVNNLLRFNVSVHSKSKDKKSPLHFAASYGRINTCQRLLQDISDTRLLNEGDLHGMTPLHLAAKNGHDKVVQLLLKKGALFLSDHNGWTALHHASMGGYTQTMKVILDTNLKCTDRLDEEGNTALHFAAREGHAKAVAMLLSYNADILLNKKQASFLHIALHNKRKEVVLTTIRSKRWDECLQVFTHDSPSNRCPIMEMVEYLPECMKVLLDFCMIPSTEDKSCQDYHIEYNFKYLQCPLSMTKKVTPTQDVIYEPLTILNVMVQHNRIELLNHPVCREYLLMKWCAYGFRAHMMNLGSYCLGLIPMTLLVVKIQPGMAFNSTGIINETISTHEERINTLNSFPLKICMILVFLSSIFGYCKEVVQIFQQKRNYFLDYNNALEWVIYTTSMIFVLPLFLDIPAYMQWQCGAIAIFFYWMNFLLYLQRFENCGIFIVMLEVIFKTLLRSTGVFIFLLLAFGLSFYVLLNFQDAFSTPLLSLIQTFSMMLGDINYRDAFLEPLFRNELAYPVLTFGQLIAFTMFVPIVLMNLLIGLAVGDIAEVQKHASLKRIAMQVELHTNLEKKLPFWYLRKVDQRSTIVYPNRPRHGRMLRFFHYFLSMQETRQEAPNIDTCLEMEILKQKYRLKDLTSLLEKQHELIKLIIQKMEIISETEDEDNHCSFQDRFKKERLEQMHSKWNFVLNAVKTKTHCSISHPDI
# T1 sequence (O75762 whole entry): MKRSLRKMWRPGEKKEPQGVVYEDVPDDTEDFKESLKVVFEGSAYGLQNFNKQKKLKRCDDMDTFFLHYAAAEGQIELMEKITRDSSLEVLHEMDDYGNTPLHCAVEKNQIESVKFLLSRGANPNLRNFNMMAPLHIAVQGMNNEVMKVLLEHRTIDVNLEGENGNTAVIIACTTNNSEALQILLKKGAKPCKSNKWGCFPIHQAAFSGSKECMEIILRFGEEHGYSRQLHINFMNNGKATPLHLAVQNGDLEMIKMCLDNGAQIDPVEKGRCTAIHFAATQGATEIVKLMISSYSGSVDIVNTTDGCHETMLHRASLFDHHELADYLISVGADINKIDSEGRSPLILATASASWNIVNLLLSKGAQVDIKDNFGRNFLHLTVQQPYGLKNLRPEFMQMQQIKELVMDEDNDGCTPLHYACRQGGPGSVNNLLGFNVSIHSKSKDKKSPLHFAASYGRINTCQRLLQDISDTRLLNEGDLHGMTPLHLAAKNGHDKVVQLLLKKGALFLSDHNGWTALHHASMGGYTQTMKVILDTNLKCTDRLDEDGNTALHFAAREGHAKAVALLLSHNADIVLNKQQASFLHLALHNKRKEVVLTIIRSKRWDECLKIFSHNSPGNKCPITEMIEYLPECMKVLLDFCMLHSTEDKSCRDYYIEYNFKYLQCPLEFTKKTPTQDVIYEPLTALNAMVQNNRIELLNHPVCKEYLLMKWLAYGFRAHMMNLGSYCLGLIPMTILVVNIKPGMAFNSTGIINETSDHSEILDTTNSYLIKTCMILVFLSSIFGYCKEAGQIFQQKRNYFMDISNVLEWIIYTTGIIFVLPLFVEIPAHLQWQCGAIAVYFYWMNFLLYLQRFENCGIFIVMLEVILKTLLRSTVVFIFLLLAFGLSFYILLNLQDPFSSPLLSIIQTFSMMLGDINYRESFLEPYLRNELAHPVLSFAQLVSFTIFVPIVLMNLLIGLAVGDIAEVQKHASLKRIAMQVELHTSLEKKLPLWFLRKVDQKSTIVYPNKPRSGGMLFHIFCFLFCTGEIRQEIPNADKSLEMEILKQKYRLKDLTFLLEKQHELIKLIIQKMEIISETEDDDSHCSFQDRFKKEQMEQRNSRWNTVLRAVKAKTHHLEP
# Chain of Sodium channel protein type 5 subunit alpha (Q14524 whole entry): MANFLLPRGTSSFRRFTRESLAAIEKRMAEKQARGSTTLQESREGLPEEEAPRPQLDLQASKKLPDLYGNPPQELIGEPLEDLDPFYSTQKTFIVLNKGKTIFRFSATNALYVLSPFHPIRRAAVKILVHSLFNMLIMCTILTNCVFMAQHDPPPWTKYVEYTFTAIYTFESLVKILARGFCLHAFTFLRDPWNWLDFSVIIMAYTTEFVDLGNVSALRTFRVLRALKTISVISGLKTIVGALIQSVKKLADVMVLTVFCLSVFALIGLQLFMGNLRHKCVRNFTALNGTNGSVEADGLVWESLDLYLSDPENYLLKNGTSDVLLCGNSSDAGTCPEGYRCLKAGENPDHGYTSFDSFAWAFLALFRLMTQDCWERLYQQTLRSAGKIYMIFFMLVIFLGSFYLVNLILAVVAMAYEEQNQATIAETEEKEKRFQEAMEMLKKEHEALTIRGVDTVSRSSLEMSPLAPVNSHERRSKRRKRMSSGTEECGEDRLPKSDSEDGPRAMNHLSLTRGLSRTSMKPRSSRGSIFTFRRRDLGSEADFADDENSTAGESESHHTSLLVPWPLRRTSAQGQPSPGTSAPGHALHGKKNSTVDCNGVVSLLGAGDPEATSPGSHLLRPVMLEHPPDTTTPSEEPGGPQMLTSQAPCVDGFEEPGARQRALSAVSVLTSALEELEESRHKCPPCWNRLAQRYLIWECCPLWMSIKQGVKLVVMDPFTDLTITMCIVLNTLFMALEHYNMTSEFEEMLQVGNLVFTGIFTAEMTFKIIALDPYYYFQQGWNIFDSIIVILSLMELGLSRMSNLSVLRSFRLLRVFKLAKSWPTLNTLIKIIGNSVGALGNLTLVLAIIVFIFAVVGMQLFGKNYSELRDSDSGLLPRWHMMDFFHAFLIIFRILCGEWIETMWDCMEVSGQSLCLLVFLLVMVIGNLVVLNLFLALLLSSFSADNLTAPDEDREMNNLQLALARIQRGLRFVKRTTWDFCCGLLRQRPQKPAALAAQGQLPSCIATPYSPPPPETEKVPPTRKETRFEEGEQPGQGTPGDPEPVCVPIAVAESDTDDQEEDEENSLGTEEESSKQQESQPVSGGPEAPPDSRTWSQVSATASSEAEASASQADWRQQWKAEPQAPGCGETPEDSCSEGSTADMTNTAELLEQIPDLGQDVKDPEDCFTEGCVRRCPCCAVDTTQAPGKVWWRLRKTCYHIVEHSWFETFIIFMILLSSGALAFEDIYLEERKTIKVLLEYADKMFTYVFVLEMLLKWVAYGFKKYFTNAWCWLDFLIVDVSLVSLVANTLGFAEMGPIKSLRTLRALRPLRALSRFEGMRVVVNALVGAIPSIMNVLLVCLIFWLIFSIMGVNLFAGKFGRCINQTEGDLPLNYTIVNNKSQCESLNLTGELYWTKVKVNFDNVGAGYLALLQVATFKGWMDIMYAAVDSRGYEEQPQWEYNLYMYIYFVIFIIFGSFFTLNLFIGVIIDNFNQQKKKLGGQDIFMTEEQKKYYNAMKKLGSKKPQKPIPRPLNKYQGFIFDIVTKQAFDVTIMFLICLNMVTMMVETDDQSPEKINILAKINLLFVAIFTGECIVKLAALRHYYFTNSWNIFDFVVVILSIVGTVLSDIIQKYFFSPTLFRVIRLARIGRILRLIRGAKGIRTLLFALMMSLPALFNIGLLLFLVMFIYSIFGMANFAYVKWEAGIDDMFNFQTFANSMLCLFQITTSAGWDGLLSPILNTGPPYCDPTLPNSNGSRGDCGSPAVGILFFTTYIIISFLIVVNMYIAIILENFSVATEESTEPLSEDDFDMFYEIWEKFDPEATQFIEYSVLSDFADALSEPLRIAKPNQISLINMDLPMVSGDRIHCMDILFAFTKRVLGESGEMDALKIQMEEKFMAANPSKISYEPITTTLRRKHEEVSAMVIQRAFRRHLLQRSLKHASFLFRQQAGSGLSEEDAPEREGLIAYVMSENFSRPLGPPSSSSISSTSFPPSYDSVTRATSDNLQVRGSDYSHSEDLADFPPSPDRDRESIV
# Chain of Transient receptor potential cation channel subfamily A member 1 (Rattus norvegicus) (Q6RI86 whole entry): as the sequence (Q6RI86 whole entry) above
SMILES,IC50 [1] [µM],IC50 [2] [µM],other results
Cn1nc(Nc2ccc(Cl)nc2)c2ccc(C(F)(F)F)cc21,> 10,,
Fc1ccc(-c2n[nH]c3cc(OC(F)(F)F)cnc23)cc1F,0.134,0.128,
CN(c1ccc(Cl)nc1)c1n[nH]c2cc(C(F)(F)F)ccc12,> 10,,
Clc1ccc(Nc2n[nH]c3ccccc23)cc1,11.7,,
COCCNC(=O)c1ccc2c(-c3ccc(C#N)cc3)n[nH]c2c1,2.67,0.453,
N#Cc1ccc(-c2n[nH]c3cc(OC(F)(F)F)ccc23)s1,0.074,0.08,
Fc1ccc(-c2n[nH]c3cc(C(F)(F)F)cnc23)cc1F,0.45,0.255,
FC(F)(F)c1ccc2c(Nc3ccc(Cl)cc3)n[nH]c2c1,0.042,0.009,
Fc1ccc(-c2n[nH]c3cc(C(F)(F)F)ccc23)cc1F,2.1,0.329,
Fc1ccc(Nc2n[nH]c3cc(C(F)(F)F)ccc23)cc1F,0.053,0.009,
Fc1ccc(Nc2n[nH]c3cc(C(F)(F)F)cnc23)cc1F,0.038,0.023,
Fc1ccc(Nc2n[nH]c3cc(C(F)(F)F)ncc23)cc1F,0.645,,
Fc1ccc(Nc2n[nH]c3cc(-c4ccccc4OC(F)(F)F)ccc23)cc1F,1.2,,
Fc1ccc(Nc2n[nH]c3cc(OC(F)(F)F)cnc23)nc1,2.54,0.813,
Fc1ccc(Nc2n[nH]c3cc(OC(F)(F)F)ccc23)cc1F,0.131,< 0.1,inhibition [3]: 96%
N#Cc1ccc(-c2n[nH]c3cc(OC(F)(F)F)ccc23)cn1,1.18,0.271,
FC(F)(F)c1ccc2c(Nc3ccc(Cl)nc3)n[nH]c2c1,0.55,,IC50 [4]: 2.6 µM; IC50 [5]: 8.52 µM; IC50 [6]: > 30 µM; IC50 [7]: > 100 µM; EC50 [8]: 0.037 µM; IC50 [9]: 2.5 µM
Fc1ccc(Nc2n[nH]c3cc(Cl)ccc23)cc1F,0.111,0.049,
Fc1ccc(-c2n[nH]c3cc(OC(F)(F)F)cnc23)cc1,0.257,0.216,
CN(c1ccc(Cl)nc1)c1nn(C)c2cc(C(F)(F)F)ccc12,> 10,,
Fc1ccc2[nH]c(-c3n[nH]c4cc(OC(F)(F)F)cnc34)cc2c1,0.091,0.008,
Fc1ccc(Nc2n[nH]c3cc(OC(F)(F)F)cnc23)cc1F,0.02,0.011,Drug uptake(free) [10]: 7 to 59 nM; IC50 [11]: 0.132 µM; IC50 [12]: 8.7 µM; microsomal CLint [13]: 73 µL/min/mg; Papp B→A [14]: 70 nm/s; IC50 [5]: 18.2 µM; Papp [15]: 0.0333 nm/s; Activity [16]: Active; IC50 [6]: > 30 µM; IC50 [17]: 16 µM; IC50 [18]: 0.011 µM; solubility kinetic [19]: 1.6 µg/mL; Drug uptake [20]: 20 µg/g; IC50 [21]: > 30 µM; Papp A→B [22]: 20 nm/s; microsomal CLint [23]: 99 µL/min/mg; IC50 [9]: 0.33 µM; Drug uptake [24]: 304 µg/g
Fc1ccc(-c2n[nH]c3cc(NC4CCN(CC5CC5)CC4)cnc23)cc1,4.63,1.85,
Fc1ccc2[nH]c(-c3n[nH]c4cc(OC(F)(F)F)ccc34)cc2c1,0.748,0.116,
FC(F)(F)c1ccc2c(Nc3ccc(C(F)(F)F)nc3)n[nH]c2c1,> 10,,
Fc1ccc(Nc2n[nH]c3cc(-c4ccc(F)c(F)c4)ccc23)cc1F,3.7,,
N#Cc1ccc(-c2n[nH]c3cc(OC(F)(F)F)ccc23)cc1,0.686,0.246,IC50 [4]: > 3 µM; concentration [25]: 0.011 to 0.052 µM; Activity [26]: Dose-dependent effect; minimal effective dose ([26]; read-out: MED): 100 mg/kg; IC50 [12]: 17.7 µM; microsomal CLint [13]: < 8 µL/min/mg; Papp B→A [14]: 80 nm/s; IC50 [5]: 17.3 µM; IC50 [6]: > 30 µM; IC50 [18]: 0.195 µM; IC50 [7]: > 30 µM; EC50 [8]: > 30 µM; solubility kinetic [19]: 4.8 µg/mL; Papp [27]: < 1 nm/s; Papp A→B [22]: 40 nm/s; microsomal CLint [23]: 58 µL/min/mg; IC50 [9]: > 10 µM; Activity [28]: Active
